Values belong to the compound of their own block, whether it stands above or below them. Active and inactive are the calls of the source. No cut-off for these calls is given here.
Assays:
[1] = Tmax in healthy human plasma; assay type: ADME, organism-based
Procedure, shortened: (§1)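 Healthy human volunteers were dosed and plasma concentrations followed over time. Tmax was taken from the plasma profile, and terminal elimination half-life was estimated after a 60-mg dose.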

[2] = species on record: Homo sapiens; assay: Inhibition of sibutramine-induced increase in systolic blood pressure in human at 30 to 300 mg; assay type: functional, Artery
[3] = species on record: Homo sapiens; assay: Inhibition of sibutramine-induced increase in diastolic blood pressure in human at 30 to 300 mg; assay type: functional, Artery
[4] = species on record: Homo sapiens; assay: Inhibition of sibutramine-induced increase in heart rate in human at 30 to 300 mg; assay type: functional
[5] = Elimination half life in healthy human at 60 mg; assay type: ADME, organism-based; conditions: in vivo, read-out: beta t1/2 (converted); procedure, shortened: as §1
[6] = test system: Rattus norvegicus; assay: Antiobesity activity in Long-Evans rat assessed as increase in lipid utilization at 10 mg/kg, po measured after 4 hrs by indirect calorimetry analysis relative to control; assay type: functional, organism-based; parameters: dose 10 mg/kg
Procedure, shortened: (§2)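 Male Long–Evans rats with diet-induced obesity on a caloric dense diet received single oral doses of 3 or 10 mg/kg, with vehicle-treated rats as controls. Respiratory quotient (lipid utilization) and energy expenditure were followed by indirect calorimetry for about 4 h. Groups were compared by ANOVA with SNK post hoc test, p < 0.05.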

[7] = molecular target: Beta-3 adrenergic receptor (Rattus norvegicus) (UniProt P26255); assay: Agonist activity at rat adrenergic beta3 receptor expressed in DHB-11 CHO cells assessed as cAMP accumulation after 20 mins by scintillation proximity assay relative to isoproterenol; assay type: functional, cell-based
[8] = molecular target: T1, Beta-1 adrenergic receptor (Homo sapiens, UniProt P08588); assay: Agonist activity at human adrenergic beta1 receptor expressed in DHB-11 CHO cells assessed as cAMP accumulation after 20 mins by scintillation proximity assay relative to isoproterenol; assay type: functional, cell-based
Procedure, shortened: (§3)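 Whole-cell functional assay in transfected CHO cells expressing the human receptor, read as stimulated cAMP accumulation. Values are reported as the geometric mean ± standard deviation, with the number of runs (n) given.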
Target sequence in this assay (P08588 whole entry, looked up): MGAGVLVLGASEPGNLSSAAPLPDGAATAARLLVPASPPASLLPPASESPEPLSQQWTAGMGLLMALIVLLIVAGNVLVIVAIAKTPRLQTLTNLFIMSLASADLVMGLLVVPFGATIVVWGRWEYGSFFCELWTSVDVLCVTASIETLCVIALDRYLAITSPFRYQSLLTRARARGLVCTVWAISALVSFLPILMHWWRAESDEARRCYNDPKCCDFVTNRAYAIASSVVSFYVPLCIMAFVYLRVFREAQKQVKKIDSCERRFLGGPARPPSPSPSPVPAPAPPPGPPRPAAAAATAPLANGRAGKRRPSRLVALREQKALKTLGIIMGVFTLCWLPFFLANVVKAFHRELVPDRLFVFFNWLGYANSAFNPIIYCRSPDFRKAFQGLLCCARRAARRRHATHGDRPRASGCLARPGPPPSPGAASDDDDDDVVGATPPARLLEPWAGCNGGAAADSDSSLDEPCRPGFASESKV

[9] = test system: Rattus norvegicus; assay: Antiobesity activity in po dosed Long-Evans rat assessed as increase in energy expenditure measured after 4 hrs by indirect calorimetry analysis relative to control; assay type: functional, organism-based; procedure, shortened: as §2
[10] = molecular target: T2, Beta-3 adrenergic receptor (Homo sapiens, UniProt P13945); assay: Agonist activity at human adrenergic beta3 receptor expressed in DHB-11 CHO cells assessed as cAMP accumulation after 20 mins by scintillation proximity assay relative to isoproterenol; assay type: functional, cell-based
Target sequence in this assay (P13945 whole entry, looked up): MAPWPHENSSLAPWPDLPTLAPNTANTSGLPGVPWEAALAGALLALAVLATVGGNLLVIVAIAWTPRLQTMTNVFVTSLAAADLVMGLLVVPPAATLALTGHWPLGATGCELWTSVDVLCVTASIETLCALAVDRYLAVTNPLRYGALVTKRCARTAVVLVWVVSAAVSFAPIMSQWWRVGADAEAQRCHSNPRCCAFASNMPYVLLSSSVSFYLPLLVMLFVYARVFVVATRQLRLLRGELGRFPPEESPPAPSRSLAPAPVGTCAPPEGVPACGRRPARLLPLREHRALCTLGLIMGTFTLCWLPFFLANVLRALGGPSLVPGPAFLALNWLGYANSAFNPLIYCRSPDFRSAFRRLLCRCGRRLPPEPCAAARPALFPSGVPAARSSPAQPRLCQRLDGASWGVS

[11] = molecular target: T3, Beta-2 adrenergic receptor (Homo sapiens, UniProt P07550); assay: Agonist activity at human adrenergic beta2 receptor expressed in DHB-11 CHO cells assessed as cAMP accumulation after 20 mins by scintillation proximity assay relative to isoproterenol; assay type: functional, cell-based; procedure, shortened: as §3
Target sequence in this assay (P07550 whole entry, looked up): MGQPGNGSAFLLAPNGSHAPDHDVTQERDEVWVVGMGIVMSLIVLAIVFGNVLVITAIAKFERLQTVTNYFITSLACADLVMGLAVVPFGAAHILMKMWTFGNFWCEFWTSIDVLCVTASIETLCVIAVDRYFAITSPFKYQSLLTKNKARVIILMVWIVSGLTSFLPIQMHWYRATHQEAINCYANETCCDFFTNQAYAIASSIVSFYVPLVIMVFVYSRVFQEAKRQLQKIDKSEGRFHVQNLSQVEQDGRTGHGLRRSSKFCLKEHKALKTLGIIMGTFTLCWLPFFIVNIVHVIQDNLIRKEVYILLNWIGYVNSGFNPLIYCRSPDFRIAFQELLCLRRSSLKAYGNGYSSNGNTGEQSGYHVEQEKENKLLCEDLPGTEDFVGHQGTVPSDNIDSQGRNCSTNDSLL

[12] = test system: Rattus norvegicus; assay: Antiobesity activity in po dosed Long-Evans rat assessed as increase in lipid utilization measured after 4 hrs by indirect calorimetry analysis relative to control; assay type: functional, organism-based; procedure, shortened: as §2
[13] = test system: Rattus norvegicus; assay: Antiobesity activity in Long-Evans rat assessed as decrease in respiratory quotient at 3 to 10 mg/kg, po measured after 4 hrs by indirect calorimetry analysis relative to control; assay type: functional, organism-based; procedure, shortened: as §2
[14] = molecular target: T1, Beta-1 adrenergic receptor; assay: Displacement of [125I]Iodocyanopindolol from human adrenergic beta1 receptor expressed in insect sf9 cells by scintillation counting
Target sequence in this assay (P08588 whole entry): as the sequence (P08588 whole entry, looked up) above

[15] = molecular target: T3, Beta-2 adrenergic receptor; assay: Displacement of [125I]Iodocyanopindolol from human adrenergic beta2 receptor expressed in insect sf9 cells by scintillation counting
Target sequence in this assay (P07550 whole entry): as the sequence (P07550 whole entry, looked up) above

[16] = molecular target: T3, Beta-2 adrenergic receptor; assay: Agonist activity at human adrenergic beta2 receptor expressed in DHB-11 CHO cells assessed as cAMP accumulation after 20 mins by scintillation proximity assay; assay type: functional, cell-based
Target sequence in this assay (P07550 whole entry): as the sequence (P07550 whole entry, looked up) above

[17] = molecular target: Beta-3 adrenergic receptor (Rattus norvegicus, UniProt P26255); assay: Agonist activity at rat adrenergic beta3 receptor expressed in DHB-11 CHO cells assessed as cAMP accumulation after 20 mins by scintillation proximity assay; assay type: functional, cell-based
[18] = molecular target: T2, Beta-3 adrenergic receptor; assay: Agonist activity at human adrenergic beta3 receptor expressed in DHB-11 CHO cells assessed as cAMP accumulation after 20 mins by scintillation proximity assay; assay type: functional, cell-based
Target sequence in this assay (P13945 whole entry): as the sequence (P13945 whole entry, looked up) above

[19] = molecular target: T1, Beta-1 adrenergic receptor; assay: Agonist activity at human adrenergic beta1 receptor expressed in DHB-11 CHO cells assessed as cAMP accumulation after 20 mins by scintillation proximity assay; assay type: functional, cell-based
Target sequence in this assay (P08588 whole entry): as the sequence (P08588 whole entry, looked up) above

Chain of Beta-3 adrenergic receptor (Rattus norvegicus) (P26255 whole entry): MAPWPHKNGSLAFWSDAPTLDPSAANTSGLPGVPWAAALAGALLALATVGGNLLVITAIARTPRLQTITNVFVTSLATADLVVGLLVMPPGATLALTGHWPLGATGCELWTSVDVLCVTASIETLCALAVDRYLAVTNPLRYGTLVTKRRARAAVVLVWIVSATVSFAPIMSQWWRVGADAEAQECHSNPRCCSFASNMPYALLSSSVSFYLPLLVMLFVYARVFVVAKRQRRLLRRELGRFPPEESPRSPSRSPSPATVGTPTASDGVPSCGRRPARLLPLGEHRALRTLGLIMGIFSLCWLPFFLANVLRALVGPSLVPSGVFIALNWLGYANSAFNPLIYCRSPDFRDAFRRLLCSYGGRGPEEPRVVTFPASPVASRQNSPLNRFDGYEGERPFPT
Chain of Beta-3 adrenergic receptor (Rattus norvegicus, UniProt P26255) (P26255 whole entry): as above

- Tmax [1]: 2 h
- half-life [5]: 9 h
Structure (SMILES): CC(C)(Cc1ccc(Oc2ccc(C(N)=O)cn2)cc1)NC[C@H](O)COc1cccc2[nH]c3ccccc3c12 [LY377604]
- Activity [2]: 5.5 mmHg
- Activity [3]: 4.2 mmHg
- Activity [4]: 10.5 bpm

- Emax [7]: 55.5%
- Emax [8]: < 10%
- Emax [10]: 73.8%
- Emax [11]: < 10%
Structure (SMILES): CC(C)(Cc1ccc(Oc2ccc(C(N)=O)cn2)cc1)NC[C@H](O)COc1cccc2[nH]c3ccccc3c12 [listing 1 of 3 here]
- Activity [6]: Active
- Activity [9]: Dose-dependent effect
- Activity [12]: Dose-dependent effect
- Activity [13]: Active

- Ki [14]: 0.023 nM
- Ki [15]: 0.012 nM
Structure (SMILES): CC(C)(Cc1ccc(Oc2ccc(C(N)=O)cn2)cc1)NC[C@H](O)COc1cccc2[nH]c3ccccc3c12 [listing 2 of 3 here]

- EC50 [16]: > 3160 nM
- EC50 [17]: 5 nM
- EC50 [18]: 2.4 nM
- EC50 [19]: > 3160 nM
Structure (SMILES): CC(C)(Cc1ccc(Oc2ccc(C(N)=O)cn2)cc1)NC[C@H](O)COc1cccc2[nH]c3ccccc3c12 [listing 3 of 3 here]
